# Reference: ChEMBL document CHEMBL5058577, “EUbOPEN Chemogenomics Library 2 (Multiplex)” (2022)
# System: Fibroblast
# Assay: Multiplex assay against human fibroblast
# Assay type: toxicity, cell-based
# In short: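 Live cells were stained at seeding with Hoechst33342, BioTracker Green Microtubule Cytoskeleton Dye, MitoTracker Red and Annexin V Alexa Fluor 680. Following compound addition, they were imaged on a CQ1 microscope at 37°C and 5% CO2 and gated by CellPathfinder machine learning into Hoechst high-intensity objects or normal cells, with normal cells split into healthy, pyknosed or fragmented nuclei and pyknosed cells into mitotic or apoptotic. Tubulin, mitochondrial-mass and membrane-permeability phenotypes are per cents of healthy-nucleus cells.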
# [1] = 12 h, 1 µM, compound concentration 1 uM, replicate 1
# [2] = 12 h, 1 µM, compound concentration 1 uM, replicate 2
# [3] = 12 h, 10 µM, compound concentration 10 uM, replicate 1
# [4] = 12 h, 10 µM, compound concentration 10 uM, replicate 2
# [5] = 24 h, 1 µM, compound concentration 1 uM, replicate 1
# [6] = 24 h, 1 µM, compound concentration 1 uM, replicate 2
# [7] = 24 h, 10 µM, compound concentration 10 uM, replicate 1
# [8] = 24 h, 10 µM, compound concentration 10 uM, replicate 2
# [9] = 48 h, 1 µM, compound concentration 1 uM, replicate 1
# [10] = 48 h, 1 µM, compound concentration 1 uM, replicate 2
# [11] = 48 h, 10 µM, compound concentration 10 uM, replicate 1
# [12] = 48 h, 10 µM, compound concentration 10 uM, replicate 2
smiles,measurement,setting,value
COc1cc(C(=O)N2CC[C@@H](O)[C@@H](N)C2)cc2nc(-c3cc4ccccc4n3CC3CC3)n(C)c12.Cl,Population Apoptotic (%),[1],21%
same,Population Fragmented Nuclei (%),[1],25%
same,Population Healthy Nuclei (%),[1],62%
same,Population Hoechst High Intensity Objects (%),[1],2%
same,Population Membrane Permeable-Phenotype (%),[1],0%
same,Population Mitochondria Different-Phenotype (%),[1],4%
same,Population Mitotic Cells (%),[1],78%
same,Population Normal (%),[1],97%
same,Population Pyknosed Nuclei (%),[1],12%
same,Population Tubulin-Different-Phenotype (%),[1],55%
same,Total Cell Count,[1],160
same,Population Apoptotic (%),[2],48%
same,Population Fragmented Nuclei (%),[2],24%
same,Population Healthy Nuclei (%),[2],44%
same,Population Hoechst High Intensity Objects (%),[2],3%
same,Population Membrane Permeable-Phenotype (%),[2],10%
same,Population Mitochondria Different-Phenotype (%),[2],14%
same,Population Mitotic Cells (%),[2],51%
same,Population Normal (%),[2],96%
same,Population Pyknosed Nuclei (%),[2],31%
same,Population Tubulin-Different-Phenotype (%),[2],69%
same,Total Cell Count,[2],130
same,Population Apoptotic (%),[3],60%
same,Population Fragmented Nuclei (%),[3],22%
same,Population Healthy Nuclei (%),[3],57%
same,Population Hoechst High Intensity Objects (%),[3],6%
same,Population Membrane Permeable-Phenotype (%),[3],0%
same,Population Mitochondria Different-Phenotype (%),[3],34%
same,Population Mitotic Cells (%),[3],40%
same,Population Normal (%),[3],93%
same,Population Pyknosed Nuclei (%),[3],19%
same,Population Tubulin-Different-Phenotype (%),[3],97%
same,Total Cell Count,[3],271
same,Population Apoptotic (%),[4],48%
same,Population Fragmented Nuclei (%),[4],30%
same,Population Healthy Nuclei (%),[4],44%
same,Population Hoechst High Intensity Objects (%),[4],10%
same,Population Membrane Permeable-Phenotype (%),[4],2%
same,Population Mitochondria Different-Phenotype (%),[4],25%
same,Population Mitotic Cells (%),[4],51%
same,Population Normal (%),[4],89%
same,Population Pyknosed Nuclei (%),[4],25%
same,Population Tubulin-Different-Phenotype (%),[4],92%
same,Total Cell Count,[4],179
same,Population Apoptotic (%),[5],55%
same,Population Fragmented Nuclei (%),[5],24%
same,Population Healthy Nuclei (%),[5],62%
same,Population Hoechst High Intensity Objects (%),[5],3%
same,Population Membrane Permeable-Phenotype (%),[5],0%
same,Population Mitochondria Different-Phenotype (%),[5],5%
same,Population Mitotic Cells (%),[5],45%
same,Population Normal (%),[5],96%
same,Population Pyknosed Nuclei (%),[5],13%
same,Population Tubulin-Different-Phenotype (%),[5],51%
same,Total Cell Count,[5],158
same,Population Apoptotic (%),[6],60%
same,Population Fragmented Nuclei (%),[6],31%
same,Population Healthy Nuclei (%),[6],36%
same,Population Hoechst High Intensity Objects (%),[6],4%
same,Population Membrane Permeable-Phenotype (%),[6],4%
same,Population Mitochondria Different-Phenotype (%),[6],20%
same,Population Mitotic Cells (%),[6],39%
same,Population Normal (%),[6],95%
same,Population Pyknosed Nuclei (%),[6],31%
same,Population Tubulin-Different-Phenotype (%),[6],79%
same,Total Cell Count,[6],125
same,Population Apoptotic (%),[7],73%
same,Population Fragmented Nuclei (%),[7],15%
same,Population Healthy Nuclei (%),[7],68%
same,Population Hoechst High Intensity Objects (%),[7],7%
same,Population Membrane Permeable-Phenotype (%),[7],0%
same,Population Mitochondria Different-Phenotype (%),[7],55%
same,Population Mitotic Cells (%),[7],26%
same,Population Normal (%),[7],92%
same,Population Pyknosed Nuclei (%),[7],16%
same,Population Tubulin-Different-Phenotype (%),[7],94%
same,Total Cell Count,[7],274
same,Population Apoptotic (%),[8],62%
same,Population Fragmented Nuclei (%),[8],27%
same,Population Healthy Nuclei (%),[8],54%
same,Population Hoechst High Intensity Objects (%),[8],5%
same,Population Membrane Permeable-Phenotype (%),[8],3%
same,Population Mitochondria Different-Phenotype (%),[8],41%
same,Population Mitotic Cells (%),[8],37%
same,Population Normal (%),[8],94%
same,Population Pyknosed Nuclei (%),[8],17%
same,Population Tubulin-Different-Phenotype (%),[8],92%
same,Total Cell Count,[8],174
same,Population Apoptotic (%),[9],80%
same,Population Fragmented Nuclei (%),[9],22%
same,Population Healthy Nuclei (%),[9],67%
same,Population Hoechst High Intensity Objects (%),[9],6%
same,Population Membrane Permeable-Phenotype (%),[9],0%
same,Population Mitochondria Different-Phenotype (%),[9],8%
same,Population Mitotic Cells (%),[9],20%
same,Population Normal (%),[9],93%
same,Population Pyknosed Nuclei (%),[9],10%
same,Population Tubulin-Different-Phenotype (%),[9],44%
same,Total Cell Count,[9],161
same,Population Apoptotic (%),[10],64%
same,Population Fragmented Nuclei (%),[10],38%
same,Population Healthy Nuclei (%),[10],41%
same,Population Hoechst High Intensity Objects (%),[10],1%
same,Population Membrane Permeable-Phenotype (%),[10],3%
same,Population Mitochondria Different-Phenotype (%),[10],16%
same,Population Mitotic Cells (%),[10],35%
same,Population Normal (%),[10],98%
same,Population Pyknosed Nuclei (%),[10],20%
same,Population Tubulin-Different-Phenotype (%),[10],80%
same,Total Cell Count,[10],153
same,Population Apoptotic (%),[11],86%
same,Population Fragmented Nuclei (%),[11],20%
same,Population Healthy Nuclei (%),[11],64%
same,Population Hoechst High Intensity Objects (%),[11],8%
same,Population Membrane Permeable-Phenotype (%),[11],0%
same,Population Mitochondria Different-Phenotype (%),[11],62%
same,Population Mitotic Cells (%),[11],13%
same,Population Normal (%),[11],91%
same,Population Pyknosed Nuclei (%),[11],15%
same,Population Tubulin-Different-Phenotype (%),[11],94%
same,Total Cell Count,[11],256
same,Population Fragmented Nuclei (%),[12],32%
same,Population Healthy Nuclei (%),[12],55%
same,Population Hoechst High Intensity Objects (%),[12],4%
same,Population Mitochondria Different-Phenotype (%),[12],36%
same,Population Normal (%),[12],95%
same,Population Pyknosed Nuclei (%),[12],11%
same,Total Cell Count,[12],193
N[C@](CC1c2ccccc2Oc2ccccc21)(C(=O)O)[C@H]1C[C@@H]1C(=O)O,Population Apoptotic (%),[1],44%
same,Population Fragmented Nuclei (%),[1],12%
same,Population Healthy Nuclei (%),[1],73%
same,Population Hoechst High Intensity Objects (%),[1],4%
same,Population Membrane Permeable-Phenotype (%),[1],0%
same,Population Mitochondria Different-Phenotype (%),[1],1%
same,Population Mitotic Cells (%),[1],56%
same,Population Normal (%),[1],95%
same,Population Pyknosed Nuclei (%),[1],13%
same,Population Tubulin-Different-Phenotype (%),[1],27%
same,Total Cell Count,[1],189
same,Population Apoptotic (%),[2],58%
same,Population Fragmented Nuclei (%),[2],18%
same,Population Healthy Nuclei (%),[2],59%
same,Population Hoechst High Intensity Objects (%),[2],1%
same,Population Membrane Permeable-Phenotype (%),[2],7%
same,Population Mitotic Cells (%),[2],41%
same,Population Normal (%),[2],98%
same,Population Pyknosed Nuclei (%),[2],21%
same,Population Tubulin-Different-Phenotype (%),[2],37%
same,Total Cell Count,[2],113
same,Population Apoptotic (%),[3],50%
same,Population Fragmented Nuclei (%),[3],13%
same,Population Healthy Nuclei (%),[3],66%
same,Population Hoechst High Intensity Objects (%),[3],1%
same,Population Membrane Permeable-Phenotype (%),[3],2%
same,Population Mitochondria Different-Phenotype (%),[3],2%
same,Population Mitotic Cells (%),[3],50%
same,Population Normal (%),[3],98%
same,Population Pyknosed Nuclei (%),[3],20%
same,Population Tubulin-Different-Phenotype (%),[3],22%
same,Total Cell Count,[3],203
same,Population Apoptotic (%),[4],26%
same,Population Fragmented Nuclei (%),[4],20%
same,Population Healthy Nuclei (%),[4],59%
same,Population Hoechst High Intensity Objects (%),[4],7%
same,Population Membrane Permeable-Phenotype (%),[4],0%
same,Population Mitochondria Different-Phenotype (%),[4],7%
same,Population Mitotic Cells (%),[4],73%
same,Population Normal (%),[4],92%
same,Population Tubulin-Different-Phenotype (%),[4],33%
same,Total Cell Count,[4],119
same,Population Apoptotic (%),[5],68%
same,Population Fragmented Nuclei (%),[5],12%
same,Population Healthy Nuclei (%),[5],73%
same,Population Hoechst High Intensity Objects (%),[5],2%
same,Population Membrane Permeable-Phenotype (%),[5],2%
same,Population Mitochondria Different-Phenotype (%),[5],2%
same,Population Mitotic Cells (%),[5],32%
same,Population Normal (%),[5],97%
same,Population Pyknosed Nuclei (%),[5],13%
same,Population Tubulin-Different-Phenotype (%),[5],25%
same,Total Cell Count,[5],183
same,Population Apoptotic (%),[6],33%
same,Population Fragmented Nuclei (%),[6],27%
same,Population Healthy Nuclei (%),[6],49%
same,Population Hoechst High Intensity Objects (%),[6],4%
same,Population Membrane Permeable-Phenotype (%),[6],6%
same,Population Mitochondria Different-Phenotype (%),[6],1%
same,Population Mitotic Cells (%),[6],66%
same,Population Normal (%),[6],95%
same,Population Pyknosed Nuclei (%),[6],22%
same,Population Tubulin-Different-Phenotype (%),[6],44%
same,Total Cell Count,[6],123
same,Population Apoptotic (%),[7],57%
same,Population Fragmented Nuclei (%),[7],10%
same,Population Healthy Nuclei (%),[7],68%
same,Population Hoechst High Intensity Objects (%),[7],1%
same,Population Membrane Permeable-Phenotype (%),[7],1%
same,Population Mitochondria Different-Phenotype (%),[7],3%
same,Population Mitotic Cells (%),[7],42%
same,Population Normal (%),[7],98%
same,Population Pyknosed Nuclei (%),[7],20%
same,Population Tubulin-Different-Phenotype (%),[7],30%
same,Total Cell Count,[7],193
same,Population Apoptotic (%),[8],35%
same,Population Fragmented Nuclei (%),[8],18%
same,Population Healthy Nuclei (%),[8],66%
same,Population Hoechst High Intensity Objects (%),[8],2%
same,Population Mitochondria Different-Phenotype (%),[8],4%
same,Population Mitotic Cells (%),[8],64%
same,Population Normal (%),[8],97%
same,Population Pyknosed Nuclei (%),[8],15%
same,Population Tubulin-Different-Phenotype (%),[8],34%
same,Total Cell Count,[8],113
same,Population Apoptotic (%),[9],62%
same,Population Fragmented Nuclei (%),[9],17%
same,Population Healthy Nuclei (%),[9],68%
same,Population Hoechst High Intensity Objects (%),[9],2%
same,Population Membrane Permeable-Phenotype (%),[9],0%
same,Population Mitochondria Different-Phenotype (%),[9],2%
same,Population Mitotic Cells (%),[9],37%
same,Population Normal (%),[9],97%
same,Population Pyknosed Nuclei (%),[9],14%
same,Population Tubulin-Different-Phenotype (%),[9],26%
same,Total Cell Count,[9],189
same,Population Apoptotic (%),[10],23%
same,Population Fragmented Nuclei (%),[10],36%
same,Population Healthy Nuclei (%),[10],48%
same,Population Hoechst High Intensity Objects (%),[10],8%
same,Population Membrane Permeable-Phenotype (%),[10],9%
same,Population Mitochondria Different-Phenotype (%),[10],5%
same,Population Mitotic Cells (%),[10],76%
same,Population Normal (%),[10],91%
same,Population Tubulin-Different-Phenotype (%),[10],65%
same,Total Cell Count,[10],125
same,Population Apoptotic (%),[11],45%
same,Population Fragmented Nuclei (%),[11],14%
same,Population Healthy Nuclei (%),[11],68%
same,Population Hoechst High Intensity Objects (%),[11],5%
same,Population Membrane Permeable-Phenotype (%),[11],1%
same,Population Mitochondria Different-Phenotype (%),[11],2%
same,Population Mitotic Cells (%),[11],54%
same,Population Normal (%),[11],94%
same,Population Pyknosed Nuclei (%),[11],16%
same,Population Tubulin-Different-Phenotype (%),[11],32%
same,Total Cell Count,[11],198
same,Population Apoptotic (%),[12],27%
same,Population Fragmented Nuclei (%),[12],27%
same,Population Healthy Nuclei (%),[12],63%
same,Population Hoechst High Intensity Objects (%),[12],3%
same,Population Membrane Permeable-Phenotype (%),[12],2%
same,Population Mitotic Cells (%),[12],72%
same,Population Normal (%),[12],96%
same,Population Pyknosed Nuclei (%),[12],9%
same,Population Tubulin-Different-Phenotype (%),[12],28%
same,Total Cell Count,[12],115
